Reference: PubChem BioAssay AID540312 (Sanford-Burnham Center for Chemical Genomics, 2011)
Activity calls are given as the source filed them.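 How the source made its calls: active means mean EC50 of 20 µM or lower; inactive means the rest.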

Biological target: CHO-CHOP luciferase reporter, UPR activation, luminescence
Assay: CHOP luciferase reporter activation – CHO-CHOP cells, luminescence, SAR follow-up (AID 540312)
Outline: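 System: CHO-CHOP luciferase reporter cell line. Doses: compound dose-response series, final DMSO at most 1%. Detection: luminescence of luciferase reporter using Steady-Glo reagent. Schedule: 16–18 h cell rest, then 6 h compound treatment, 37 °C. Controls: tunicamycin 10 µg/mL as maximal activation, DMSO alone as baseline. Buffer or medium: F12 medium, 10% FBS.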

SMILES	EC50
Cc1ccc(C(=O)Nc2ccc(S(=O)(=O)N3CCOCC3)cc2)o1	> 80 µM (inactive)
O=C(Nc1nc2c(F)cc(F)cc2s1)c1ccncc1	> 80 µM (inactive)
CC1(C)CCN(S(=O)(=O)c2ccc(NC(=O)c3ccc([N+](=O)[O-])o3)cc2)CC1	0.494 µM
O=C(Nc1ccc(S(=O)(=O)N2CCCC2)cc1)c1ccc([N+](=O)[O-])o1	0.742 µM
O=C(Nc1nc2ccccc2s1)c1ccccn1	> 80 µM (inactive)
O=C(Nc1ccc(S(=O)(=O)N2CCOCC2)cc1)c1ccc([N+](=O)[O-])o1	2.28 µM
O=C(Nc1ccc(C(=O)N2CCOCC2)cc1)c1ccco1	> 80 µM (inactive)
Fc1cc(F)c2nc(NCc3ccccn3)sc2c1	> 80 µM (inactive)
O=C(Nc1ccc(S(=O)(=O)N2CCOCC2)cc1)c1ccccc1	> 80 µM (inactive)
O=C(Nc1ccc(S(=O)(=O)N2CCOCC2)cc1)c1ccc(Br)o1	> 80 µM (inactive)
O=C(Nc1cccc(S(=O)(=O)N2CCOCC2)c1)c1ccco1	> 80 µM (inactive)
O=C(Nc1ccc(S(=O)(=O)N2CCOCC2)cc1)c1ccco1	> 80 µM (inactive)
O=C(Nc1ccc(S(=O)(=O)c2ccccc2)cc1)c1ccc([N+](=O)[O-])o1	1.09 µM
O=C(Nc1nc2c(F)cc(F)cc2s1)c1ccccc1	> 80 µM (inactive)
O=C(Nc1ccc(S(=O)(=O)N2CCOCC2)cc1)c1ccc([N+](=O)[O-])cc1	> 80 µM (inactive)
Cc1cc(C)c2nc(NC(=O)c3ccccn3)sc2c1	7.56 µM
O=C(Nc1nc2ccc(F)cc2s1)c1ccccn1	12.6 µM
O=C(Nc1nc2c(F)cc(F)cc2s1)c1cccnc1	> 80 µM (inactive)

The next lines start with the values.

EC50	SMILES
0.541 µM	CC1CCN(S(=O)(=O)c2ccc(NC(=O)c3ccc([N+](=O)[O-])o3)cc2)CC1
5.83 µM	O=C(Nc1nc2c(F)cccc2s1)c1ccccn1
7.22 µM	O=C(Nc1nc2c(F)cc(F)cc2s1)c1ccccn1
> 80 µM (inactive)	O=C(Nc1nc2ccccc2s1)c1cccnc1
0.676 µM	O=C(Nc1ccc(S(=O)(=O)C2CCCCC2)cc1)c1ccc([N+](=O)[O-])o1
> 80 µM (inactive)	O=C(Nc1nc2ccccc2s1)c1ccncc1
> 80 µM (inactive)	O=C(Nc1ccc(S(=O)(=O)N2CCOCC2)cc1)c1cccs1
> 80 µM (inactive)	CC1CN(S(=O)(=O)c2ccc(NC(=O)c3ccco3)cc2)CC(C)O1 (stereo unspecified)
13.5 µM	O=C(Nc1ccc(S(=O)(=O)N2CCOCC2)cc1)c1ccc([N+](=O)[O-])s1
inactive	O=C(Nc1ccc(S(=O)(=O)N2CCNCC2)cc1)c1ccc([N+](=O)[O-])o1
10.6 µM	O=C(Nc1nc2c(Cl)cc(Cl)cc2s1)c1ccccn1
2.02 µM	O=C(Nc1ccc(S(=O)(=O)N2CCC(O)CC2)cc1)c1ccc([N+](=O)[O-])o1
1.75 µM	O=C(Nc1ccc(S(=O)(=O)N2CCCCC2)cc1)c1ccc([N+](=O)[O-])o1
